Assay results of several laboratories.
Compare with care: the assays were run in different laboratories.
Target: Mitogen-activated protein kinase 15 (MAPK15, Homo sapiens, UniProt Q8TD08)
One construct used (Q8TD08 1-544): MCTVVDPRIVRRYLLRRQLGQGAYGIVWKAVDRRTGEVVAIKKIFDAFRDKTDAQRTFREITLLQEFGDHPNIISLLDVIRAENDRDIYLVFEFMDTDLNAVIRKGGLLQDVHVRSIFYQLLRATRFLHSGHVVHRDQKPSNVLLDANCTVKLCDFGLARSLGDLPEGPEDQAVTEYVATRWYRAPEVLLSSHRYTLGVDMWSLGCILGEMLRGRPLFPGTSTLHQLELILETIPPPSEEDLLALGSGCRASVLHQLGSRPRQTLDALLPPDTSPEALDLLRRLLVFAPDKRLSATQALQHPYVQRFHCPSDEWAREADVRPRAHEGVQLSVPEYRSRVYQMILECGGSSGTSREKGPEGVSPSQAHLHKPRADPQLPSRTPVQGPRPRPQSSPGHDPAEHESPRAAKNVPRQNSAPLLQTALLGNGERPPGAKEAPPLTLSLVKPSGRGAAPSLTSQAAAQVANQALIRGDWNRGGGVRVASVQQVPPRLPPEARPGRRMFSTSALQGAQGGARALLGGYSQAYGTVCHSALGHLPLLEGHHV

COc1cc(/C=C/C(=O)CC(=O)/C=C/c2ccc(O)c(OC)c2)ccc1O — activity vs control (enzyme activity; inhibitor; 1 µM): 77%
Nc1nc(Nc2ccccc2)sc1C(=O)c1c(F)cccc1F — remaining activity (enzyme activity; inhibitor; 10 µM): 14%
Cc1sc(C(=O)NC2COC2)cc1-n1cc(NC(=O)Nc2c(F)cccc2Cl)cn1 — remaining activity (enzyme activity; inhibitor; 10 µM): 103%
Nc1nc(NC2CCCCC2)sc1C(=O)c1ccccc1 — remaining activity (enzyme activity; inhibitor; 10 µM): 18%
FC(F)(F)Oc1cccc(-c2cnc3ccc(-c4ccncc4)nn23)c1 — activity vs control (enzyme activity; inhibitor; radiometric; 1 µM): 29%
COc1cc(Nc2cnc(C#N)c(O[C@H](C)CN(C)C)n2)ncc1-c1cnn(C)c1 — remaining activity (enzyme activity; inhibitor; radiometric; 1 µM): 101%
N#CC1(c2ccccn2)CCN(Cc2cc(C(=O)N3CCCC3)c(=O)n3ccccc23)CC1 — remaining binding (cell-free assay; competition with immobilised ligand; 1 µM): 92%
CC(C)(C)c1nc(-c2cccc(NS(=O)(=O)c3c(F)cccc3F)c2F)c(-c2ccnc(N)n2)s1 — remaining activity (enzyme activity; inhibitor; radiometric; 1 µM): 80%
CCC(=N\O)/C(C)=C/c1ccc(F)cc1 — remaining binding (cell-free assay; competition with immobilised ligand; 1 µM): 95%
Cc1ccc(C(=O)Nc2ccc(CN3CCN(C)CC3)c(C(F)(F)F)c2)cc1C#Cc1cnc2cccnn12 — remaining activity (enzyme activity; inhibitor; 23.5 nM): 77%
CO[C@@H](C)c1c(Nc2ccc([C@@H](N(C)C(=O)C3CCS(=O)(=O)CC3)C(F)(F)F)cc2)cnc2cc(Cl)nn12 — remaining binding (cell-free assay; competition with immobilised ligand; 1 µM): 81%
FC(F)c1nc2ccccc2n1-c1nc(N2CCOCC2)nc(N2CCOCC2)n1 — remaining activity (enzyme activity; inhibitor; 10 µM): 92%
Cc1c[nH]c2nccc(Oc3c(F)cc(Nc4cc(Cl)nc(N)n4)cc3F)c12 — remaining binding (cell-free assay; competition with immobilised ligand; 0.1 µM): 100%
Cn1cnc(Br)c1C1=CN(c2ncnc3[nH]cnc23)CCS1 — inhibition (enzyme activity; inhibitor; radiometric; 50 nM): 17.1%
